# Measurements taken from ChEMBL document CHEMBL3097988, “Synthesis and characterization of new N-(4-(4-chloro-1H-imidazol-1-yl)-3-methoxyphenyl)amide/sulfonamide derivatives as possible antimicrobial and antitubercular agents” (2014).
# What was measured:
# Assay type in all cases: functional
# [1] = test system: Mycobacterium tuberculosis; assay: Antimicrobial activity against Mycobacterium tuberculosis H37Rv ATCC 27294 at 1 to 100 ug/ml after 7 days by resazurin assay
# In short: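 Preliminary screen at three concentrations (1, 10 and 100) by resazurin microtitre assay. Cultures were grown in Middlebrook 7H9 with 10% OADC, and compounds came from 2 mg/mL DMF stocks with DMF controls. Plates were incubated 7 days at 37 °C, and resazurin colour was read after 1 h. Inhibition was scored as no blue-to-pink change.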
# [2] = test system: Mycolicibacterium smegmatis; assay: Antimicrobial activity against Mycobacterium smegmatis (MC2) ATCC 19420 after 7 days by resazurin assay; settings: (MC2) ATCC 19420, 168 h
# [3] = test system: Mycobacterium tuberculosis; assay: Antimicrobial activity against Mycobacterium tuberculosis H37Rv ATCC 27294 after 7 days by resazurin assay; settings: H37Rv ATCC 27294, 168 h
# In short: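 Resazurin microtitre assay. Cultures were grown in Middlebrook 7H9 with 10% OADC and added to fresh medium in 96-well plates. Test compounds came from 2 mg/mL DMF stocks, with DMF-only controls. Plates were incubated 7 days at 37 °C, then resazurin was added and read after 1 h at 37 °C. MIC was the lowest concentration preventing the blue-to-pink change.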
# Rhizopus = assay: Antimicrobial activity against Rhizopus sp. after 3 to 4 days by serial plate dilution method
# In short: (§1)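 Fungal MIC by serial plate dilution. Sabouraud agar (peptone, D-glucose, agar; pH 5.7) plates seeded with saline spore suspension, dried 1 h at 37 °C. Wells punched and filled with compound in DMSO; DMSO-only control. Triplicate plates held 3–4 days at 37 °C; inhibition zone diameter measured. Amphotericin B positive control. Tested range […] per mL.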
# Aspergillus flavus = assay: Antimicrobial activity against Aspergillus flavus after 3 to 4 days by serial plate dilution method; in short: as §1
# Candida albicans = assay: Antimicrobial activity against Candida albicans after 3 to 4 days by serial plate dilution method; in short: as §1
# Klebsiella pneumoniae = assay: Antimicrobial activity against Klebsiella pneumoniae ATCC 13883 after 16 to 18 hrs by serial plate dilution method
# In short: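 Bacterial MIC by serial dilution in Mueller-Hinton broth adjusted to pH 5.0 with phosphate buffer. Tubes inoculated with standardized bacterial suspension, incubated 16–18 h at 37 °C. MIC read as lowest concentration with no visible growth. Range […] per mL. DMSO as negative control, ciprofloxacin as positive control.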
# Escherichia coli = assay: Antimicrobial activity against Escherichia coli ATCC 25922 after 16 to 18 hrs by […]
# Staphylococcus aureus = assay: Antimicrobial activity against Staphylococcus aureus ATCC 25923 after 16 to 18 hrs by […]
# [4] = test system: Mycolicibacterium fortuitum; assay: Antimicrobial activity against Mycobacterium fortuitum ATCC 19542 after 7 days by resazurin assay; settings: ATCC 19542, 168 h
Compound,inhibition (INH) [1] [%],MIC [2] [µg/mL],MIC [3] [µg/mL],MIC (Rhizopus) [µg/mL],MIC (Aspergillus flavus) [µg/mL],MIC (Candida albicans) [µg/mL],MIC (Klebsiella pneumoniae) [µg/mL],MIC (Escherichia coli) [µg/mL],MIC (Staphylococcus aureus) [µg/mL],MIC [4] [µg/mL]
COc1cc(NC(=O)c2ccc(Cl)cc2Cl)ccc1-n1cnc(Cl)c1,<90,10,5,128,128,> 256,> 256,64,128,
COc1cc(NC(=O)C2(c3ccc(Cl)cc3)CC2)ccc1-n1cnc(Cl)c1,<90,2.5,2.5,> 256,256,> 256,256,128,64,
COc1cc(NC(=O)c2c(F)ccc(C(F)(F)F)c2Cl)ccc1-n1cnc(Cl)c1,<90,2.5,2.5,128,> 256,128,256,128,> 256,
COc1cc(F)c(C(=O)Nc2ccc(-n3cnc(Cl)c3)c(OC)c2)c(F)c1,<90,,5,> 256,256,256,128,> 256,256,
O=C(O)c1cn(C2CC2)c2cc(N3CCNCC3)c(F)cc2c1=O [CIPROFLOXACIN],,,,,,,16,,8,
COc1ccc(C(=O)Nc2ccc(-n3cnc(Cl)c3)c(OC)c2)cc1,0,,,> 256,256,> 256,256,> 256,> 256,
COc1cc(NC(=O)c2cccc([N+](=O)[O-])c2Cl)ccc1-n1cnc(Cl)c1,90,1.25,1.25,> 256,256,128,128,> 256,128,1.25
NNC(=O)c1ccncc1 [ISONIAZID],95,50,0.7,,,,,,,12.5
COc1cc(NS(=O)(=O)c2ccc(Cl)cc2Cl)ccc1-n1cnc(Cl)c1,<90,,5,128,64,128,64,4,8,
COc1cc(NS(=O)(=O)C2(c3ccc(Cl)cc3)CC2)ccc1-n1cnc(Cl)c1,90,,1.25,128,64,128,128,64,128,10
COc1ccc(C(=O)Nc2ccc(-n3cnc(Cl)c3)c(OC)c2)cc1OC,0,,,256,128,> 256,256,256,> 256,
C[C@@H]1[C@H](O)[C@@H](C)/C=C/C=C/C=C/C=C/C=C/C=C/C=C/[C@H](O[C@@H]2O[C@H](C)[C@@H](O)[C@H](N)[C@@H]2O)C[C@@H]2O[C@](O)(C[C@@H](O)C[C@@H](O)[C@H](O)CC[C@@H](O)C[C@@H](O)CC(=O)O[C@H]1C)C[C@H](O)[C@H]2C(=O)O [AMPHOTERICIN B],,,,16,8,8,,,,
COc1cc(NS(=O)(=O)c2cccc(C(C)C#N)c2)ccc1-n1cnc(Cl)c1 (configuration not stated),<90,2.5,2.5,256,128,64,64,128,64,
COc1cc(NC(=O)c2cc(F)cc(C(F)(F)F)c2)ccc1-n1cnc(Cl)c1,90,,10,128,256,64,64,128,128,10
COc1cc(NC(=O)c2cccc(C(C)C#N)c2)ccc1-n1cnc(Cl)c1 (configuration not stated),90,,2.5,128,256,128,128,> 256,256,10
